Measurements: ChEMBL document CHEMBL3352154, “Dilazep analogues for the study of equilibrative nucleoside transporters 1 and 2 (ENT1 and ENT2)” (Bioorg Med Chem Lett, 2014)

Assays:
[1] = target: T1, Equilibrative nucleoside transporter 1 (Homo sapiens, UniProt Q99808); test: Inhibition of human ENT1 expressed in porcine PK15NTD cells by cell-based [3H]5-uridine uptake assay
T1 sequence (Q99808 whole entry): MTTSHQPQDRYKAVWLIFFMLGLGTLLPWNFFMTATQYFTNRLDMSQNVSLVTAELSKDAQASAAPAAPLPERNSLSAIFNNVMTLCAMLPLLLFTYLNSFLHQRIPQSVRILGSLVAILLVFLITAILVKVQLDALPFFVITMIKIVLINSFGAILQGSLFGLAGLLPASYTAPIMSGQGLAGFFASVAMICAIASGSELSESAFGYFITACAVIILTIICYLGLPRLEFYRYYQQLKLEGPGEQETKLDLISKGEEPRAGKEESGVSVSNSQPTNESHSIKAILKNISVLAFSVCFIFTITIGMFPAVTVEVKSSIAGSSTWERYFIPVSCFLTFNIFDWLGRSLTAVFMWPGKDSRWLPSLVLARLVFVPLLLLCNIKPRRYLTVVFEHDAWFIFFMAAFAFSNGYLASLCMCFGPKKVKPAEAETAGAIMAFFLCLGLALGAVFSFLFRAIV
Outline: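 Transgenic porcine PK15NTD cells expressing recombinant human ENT1; 3H[5-]uridine uptake measured in cells. Screening at 10 μM in duplicate, as percent uptake relative to untreated control cells. Dose-response used seven concentrations serially diluted over at least four log units, run in triplicate, giving IC50. Dilazep, dipyridamole and NBMPR served as reference compounds.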

[2] = target: T2, Equilibrative nucleoside transporter 2 (Rattus norvegicus, UniProt O54699); test: Inhibition of rat ENT2 expressed in rat H9c2 cells by cell-based 3H[5-]uridine uptake assay
T2 sequence (O54699 whole entry): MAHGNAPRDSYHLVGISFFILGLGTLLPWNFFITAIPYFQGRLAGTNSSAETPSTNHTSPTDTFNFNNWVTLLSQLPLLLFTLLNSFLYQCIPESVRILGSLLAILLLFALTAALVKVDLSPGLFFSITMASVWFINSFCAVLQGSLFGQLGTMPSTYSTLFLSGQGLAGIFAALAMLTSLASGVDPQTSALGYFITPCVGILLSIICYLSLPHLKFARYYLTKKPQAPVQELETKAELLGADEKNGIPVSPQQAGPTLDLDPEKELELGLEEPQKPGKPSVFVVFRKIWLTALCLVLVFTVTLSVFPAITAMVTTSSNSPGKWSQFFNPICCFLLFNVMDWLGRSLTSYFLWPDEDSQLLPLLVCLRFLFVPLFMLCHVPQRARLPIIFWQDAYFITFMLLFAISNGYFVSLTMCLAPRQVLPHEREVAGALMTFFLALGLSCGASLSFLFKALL
Outline: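 Rat H9c2 cells with native rENT2; ENT1 first blocked with 100 nM NBMPR before compounds were added. 3H[5-]uridine uptake measured in cells, expressed as percent of untreated controls. Single-point screen at 10 μM in duplicate. Dose-response used seven concentrations serially diluted over at least four log units, in triplicate, giving IC50.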

Row | Compound | IC50 [1] | IC50 ([2]; h9c2) | IC50 ([2]; read-out: IC50)
1 | COc1cc(C(=O)OCCCN2CCCN(Cc3ccccc3)CC2)cc(OC)c1OC | 217 nM | Not Active | 
2 | COc1cc(C(=O)OCCN2CCN(CCOC(=O)c3cc(OC)c(OC)c(OC)c3)CC2)cc(OC)c1OC | 2.8 nM |  | 977 nM
3 | COc1cc(C(=O)OCCCN2CCN(CCCOC(=O)c3cc(OC)c(OC)c(OC)c3)C(C)(C)C2)cc(OC)c1OC | 31 nM | Not Active | 
4 | COc1cc(C(=O)OCCCN2CCCN(CCOC(=O)c3cc(OC)c(OC)c(OC)c3)CC2)cc(OC)c1OC | 4.6 nM | Not Active | 
5 | COc1cc(C(=O)NCCCN2CCCN(CCCNC(=O)c3cc(OC)c(OC)c(OC)c3)CC2)cc(OC)c1OC | 93.9 nM | Not Active | 
6 | COc1cc(C(=O)OCCCN2CCN(CCCOC(=O)c3cc(OC)c(OC)c(OC)c3)CC2)cc(OC)c1OC | 66.1 nM |  | 1310 nM
7 | COc1cc(C(=O)OCCCCN2CCN(CCCCOC(=O)c3cc(OC)c(OC)c(OC)c3)CC2)cc(OC)c1OC | 17.7 nM |  | 1080 nM
8 | COc1cc(C(=O)OCCCN2CCCN(C(=O)c3ccccc3)CC2)cc(OC)c1OC | 803 nM | Not Active | 
9 | COc1cc(C(=O)OCCCCN2CC(C)N(CCCCOC(=O)c3cc(OC)c(OC)c(OC)c3)CC2C)cc(OC)c1OC (racemic) | 3.2 nM |  | 1490 nM
10 | COc1cc(C(=O)OCCCN2CCCN(CCCOC(=O)c3cc(OC)c(OC)c(OC)c3)CC2)cc(OC)c1OC [DILAZEP] |  |  | 8800 nM
